Data set [1] in a line: Antioxidant scavenging activity against 2,2'-azobis-amidinopropane-induced peroxyl radicals assessed as total oxyradical scavenging capacity. It counts as physicochemical. More on the design: unit not given here. The method in brief: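 Peroxyl radicals from thermal homolysis of ABAP at 39 °C, with 0.1 mM KMBA and 10 mM ABAP (final) in 100 mM potassium phosphate, pH 7.4. Ethylene in the headspace was measured by GC at 12-min intervals over 60 min. TOSC = 100 − (∫sample/∫control area × 100). rTOSC is the slope of the TOSC vs concentration regression within the linear range.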

A short description of data set [2]: Antioxidant scavenging activity against 2,2'-azobis-amidinopropane-induced peroxyl radicals assessed as total oxyradical scavenging capacity relative to Trolox. It counts as physicochemical. The method in brief: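 Uses the same ABAP/KMBA ethylene-GC assay: 39 °C, 0.1 mM KMBA, 10 mM ABAP, pH 7.4 phosphate, 60-min time course. TOSC comes from the areas under the kinetic curves, and rTOSC from the slope of TOSC against concentration. Comparative TOSC (cTOSC) expresses each rTOSC relative to the Trolox benchmark.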

As for `COc1cc(-c2cc(=O)c3c(O)c(OC)c(OC)c(OC)c3o2)ccc1O`, the results for the Activity in data set [1] and in data set [2] were 4.53 and 0.81, respectively. As for `COc1ccc(-c2oc3cc(OC)c(OC)c(O)c3c(=O)c2OC)cc1OC` [ARTEMETIN], the Activity in data set [1] came to 1.55; in data set [2] it was 0.28. The corresponding values for `O=c1c(O)c(-c2ccc(O)c(O)c2)oc2cc(O)cc(O)c12` [QUERCETIN] are 40.32 and 7.17. The corresponding values for `C[C@@H]1O[C@@H](OC[C@H]2O[C@@H](Oc3c(-c4ccc(O)c(O)c4)oc4cc(O)cc(O)c4c3=O)[C@H](O)[C@@H](O)[C@@H]2O)[C@H](O)[C@H](O)[C@H]1O` [RUTIN] are 28.96 and 5.15. Turning to `Cc1c(C)c2c(c(C)c1O)CCC(C)(C(=O)O)O2` (stereo unspecified) [TROLOX], the Activity in data set [1] was determined as 5.62. For `COc1cc(-c2cc(=O)c3c(O)c(O)c(OC)c(OC)c3o2)ccc1O`, the results for the Activity in data set [1] and in data set [2] were 8.53 and 1.52, respectively.

For the origin of these results see ChEMBL document CHEMBL1155689, “Evaluation of the total peroxyl radical-scavenging capacity of flavonoids: structure-activity relationships” (J Nat Prod, 2000).
